Measured values as given in the array DNA melting data of Ke et al. (doi:10.1101/2024.01.08.574731).

Key:
[1] = folding enthalpy; higher = less favourable; fluorescence melt of hairpins on a sequencing array, two-state fit; conditions: sodium 0.088 M
In short: (§1)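 Folding enthalpy and melting temperature come from bootstrapped two-state fits to Cy3 fluorescence of library hairpins carrying annealed Cy3 and quencher oligos on a sequenced MiSeq flow cell. Imaging was done in 50 mM Na-HEPES pH 8.0, 25 mM NaCl, stepping by 2.5 °C up to 60 °C, and signals were normalised to pre-quench Cy3 and to control constructs. Results of four replicates were combined by inverse variance, and fitted temperatures were raised by 9.35 °C to match UV melts.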

[2] = melting temperature; fluorescence melt of hairpins on a sequencing array, two-state fit, raised by 9.35 °C to match UV melts; conditions: sodium 0.088 M
In short: as §1

Sequence: GCCGAGCGAAAGCTCTGC ((.((((....)))).))
- folding enthalpy [1]: -28.5 kcal/mol
- Tm [2]: 58.7 °C

Sequence: GCCGAGCGAAAGCTTCGC ((..(((....)))..))
- folding enthalpy [1]: -11.3 kcal/mol
- Tm [2]: 49.2 °C

Sequence: GCCGAGCGAAAGCTTTGC ((..(((....)))..))
- folding enthalpy [1]: -12.6 kcal/mol
- Tm [2]: 39.1 °C

Sequence: GCCGAGTCGAAAGACGGC (((..(((....))))))
- folding enthalpy [1]: -21.2 kcal/mol
- Tm [2]: 56.6 °C

Sequence: GCCGATGGAAACGTTGGC (((.(.(....).).)))
- folding enthalpy [1]: -25.5 kcal/mol
- Tm [2]: 43 °C

Sequence: GCCGCAGGAAACTACGGC ((((.((....)).))))
- folding enthalpy [1]: -32.5 kcal/mol
- Tm [2]: 50.8 °C

Sequence: GCCGCATCGAAAGATGGC (((..(((....))))))
- folding enthalpy [1]: -11.4 kcal/mol
- Tm [2]: 46.9 °C

Sequence: GCCGCCACGAAAGTGGGC (((..(((....))))))
- folding enthalpy [1]: -8.39 kcal/mol
- Tm [2]: 54.6 °C

Sequence: GCCGCCGAAAGGCCTGGC ((((((....)))..)))
- folding enthalpy [1]: -16 kcal/mol
- Tm [2]: 51 °C

Sequence: GCCGCCGAAAGGCTTGGC ((((((....)))..)))
- folding enthalpy [1]: -21 kcal/mol
- Tm [2]: 54.5 °C

Sequence: GCCGCCGGAAACAGCGGC (((((.(....).)))))
- folding enthalpy [1]: -37.4 kcal/mol
- Tm [2]: 66.4 °C

Sequence: GCCGCGCGAAAGCCAGGC (((..((....))..)))
- folding enthalpy [1]: -27.8 kcal/mol
- Tm [2]: 62 °C

Sequence: GCCGCGCGAAAGCCGGGC (((..((....))..)))
- folding enthalpy [1]: -18.5 kcal/mol
- Tm [2]: 68.2 °C

Sequence: GCCGCGCGAAAGCGAAGC ((..(((....)))..))
- folding enthalpy [1]: -12.9 kcal/mol
- Tm [2]: 46 °C

Sequence: GCCGCGCGAAAGCTTGGC (((..((....))..)))
- folding enthalpy [1]: -22.7 kcal/mol
- Tm [2]: 55.1 °C

Sequence: GCCGCGGCGAAAGCCGGC (((..(((....))))))
- folding enthalpy [1]: -7.85 kcal/mol
- Tm [2]: 68.6 °C

Sequence: GCCGCTCGAAAGAGAGGC (((.(((....))).)))
- folding enthalpy [1]: -40 kcal/mol
- Tm [2]: 67.1 °C

Sequence: GCCGCTGGAAACAGCAGC ((.((((....)))).))
- folding enthalpy [1]: -20.1 kcal/mol
- Tm [2]: 50.1 °C

Sequence: GCCGCTTCGAAAGAAGGC (((..(((....))))))
- folding enthalpy [1]: -13.2 kcal/mol
- Tm [2]: 49.7 °C

Sequence: GCCGGAGGAAACTCCGAC (.(((((....))))).)
- folding enthalpy [1]: -13.1 kcal/mol
- Tm [2]: 49.9 °C

Sequence: GCCGGCACGAAAGTGGGC (((..(((....))))))
- folding enthalpy [1]: -19.2 kcal/mol
- Tm [2]: 51.8 °C

Sequence: GCCGGCCCGAAAGGGGGC (((..(((....))))))
- folding enthalpy [1]: -11.3 kcal/mol
- Tm [2]: 58.3 °C

Sequence: GCCGGCGAAAGCCAGGGC ((((((....)))..)))
- folding enthalpy [1]: -18.7 kcal/mol
- Tm [2]: 63.1 °C

Sequence: GCCGGCGAAAGCCATGGC ((((((....)))..)))
- folding enthalpy [1]: -19.9 kcal/mol
- Tm [2]: 56.1 °C

Sequence: GCCGGCGAAAGCCCCGGC ((((((....)))..)))
- folding enthalpy [1]: -18.3 kcal/mol
- Tm [2]: 55.2 °C

Sequence: GCCGGCGCGAAAGCGGGC (((..(((....))))))
- folding enthalpy [1]: -14.4 kcal/mol
- Tm [2]: 63 °C

Sequence: GCCGGGCGAAAGCAAGGC (((..((....))..)))
- folding enthalpy [1]: -34 kcal/mol
- Tm [2]: 68.5 °C

Sequence: GCCGGGCGAAAGCACAGC ((.(.((....)).).))
- folding enthalpy [1]: -16.9 kcal/mol
- Tm [2]: 53.8 °C

Sequence: GCCGGGCGAAAGCACCGC ((.(.((....)).).))
- folding enthalpy [1]: -14.1 kcal/mol
- Tm [2]: 49 °C

Sequence: GCCGGGCGAAAGCGCTGC ((.(.((....)).).))
- folding enthalpy [1]: -20.3 kcal/mol
- Tm [2]: 43 °C

Sequence: GCCGGGCGAAAGCTCAGC ((.(.((....)).).))
- folding enthalpy [1]: -16.9 kcal/mol
- Tm [2]: 44.4 °C

Sequence: GCCGGGGGAAACCTCGGC ((((.((....)).))))
- folding enthalpy [1]: -37.9 kcal/mol
- Tm [2]: 66.7 °C

Sequence: GCCGGTGGAAACACCAGC ((.((((....)))).))
- folding enthalpy [1]: -21.5 kcal/mol
- Tm [2]: 48.4 °C

Sequence: GCCGGTGGAAACACTGGC (((.(((....))).)))
- folding enthalpy [1]: -41.5 kcal/mol
- Tm [2]: 60 °C

Sequence: GCCGTAGAAATACGGC ((((((....))))))
- folding enthalpy [1]: -42.4 kcal/mol
- Tm [2]: 64 °C

Sequence: GCCGTAGGAAACTATGGC (((.(((....))).)))
- folding enthalpy [1]: -34 kcal/mol
- Tm [2]: 51.3 °C

Sequence: GCCGTCCCGAAAGGGGGC (((..(((....))))))
- folding enthalpy [1]: -17 kcal/mol
- Tm [2]: 49.4 °C

Sequence: GCCGTCGAAAGACGTGGC ((((((....)))..)))
- folding enthalpy [1]: -14.1 kcal/mol
- Tm [2]: 58.8 °C

Sequence: GCCGTCGAAAGACTAGGC ((((((....)))..)))
- folding enthalpy [1]: -35.5 kcal/mol
- Tm [2]: 52.8 °C

Sequence: GCCGTCGGAAACGACGAC (.(((((....))))).)
- folding enthalpy [1]: -13.3 kcal/mol
- Tm [2]: 54.8 °C

Sequence: GCCGTCGGAAACGGTGGC (((..((....))..)))
- folding enthalpy [1]: -22 kcal/mol
- Tm [2]: 51.3 °C

Sequence: GCCGTGCGAAAGCAAAGC ((..(((....)))..))
- folding enthalpy [1]: -9.19 kcal/mol
- Tm [2]: 40.4 °C

Sequence: GCCGTGCGAAAGCGCAGC ((.(.((....)).).))
- folding enthalpy [1]: -13 kcal/mol
- Tm [2]: 49.1 °C

Sequence: GCCGTGCGAAAGCTGGGC (((..((....))..)))
- folding enthalpy [1]: -19.9 kcal/mol
- Tm [2]: 59.5 °C

Sequence: GCCGTGGCGAAAGCCGGC (((..(((....))))))
- folding enthalpy [1]: -21.4 kcal/mol
- Tm [2]: 62.8 °C
